Screens as filed in PubChem.
PMI act hi M6P: human PMI activators, high substrate, primary screen, biochemical, fluorescence intensity, near-saturating mannose 6-phosphate. coupled PMI enzyme assay, resazurin fluorescence, 20 min; stronger effect = higher value; 1 = untreated enzyme, 0 = substrate-free blank. activation factor at 20 µM. AID 1216, 2008. 190,000 tested, 0.34% active;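 active = activation factor of 2 or more at 20 µM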
Target sequence (P34949 whole entry, looked up): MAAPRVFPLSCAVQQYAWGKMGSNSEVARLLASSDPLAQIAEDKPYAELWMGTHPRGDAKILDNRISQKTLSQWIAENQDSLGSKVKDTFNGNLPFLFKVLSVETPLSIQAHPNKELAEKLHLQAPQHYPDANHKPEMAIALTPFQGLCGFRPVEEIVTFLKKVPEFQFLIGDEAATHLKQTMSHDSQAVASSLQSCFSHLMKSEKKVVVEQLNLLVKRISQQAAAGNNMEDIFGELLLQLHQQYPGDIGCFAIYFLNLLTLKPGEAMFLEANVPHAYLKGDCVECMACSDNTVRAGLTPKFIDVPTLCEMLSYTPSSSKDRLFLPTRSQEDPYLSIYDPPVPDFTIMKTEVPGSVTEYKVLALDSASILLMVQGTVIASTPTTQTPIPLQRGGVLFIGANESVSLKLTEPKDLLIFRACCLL
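Test system – human PMI in coupled enzyme assay · Timing – 20 min incubation at room temperature · Detection – Diaphorase-driven resazurin-to-resorufin fluorescence, excitation 544, emission 590 nm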
WT yeast gro inh: growth inhibition of WT strain, primary screen, mitochondrial fusion inhibitor project, WT and mutant strains, chemical genetic; mitochondrial fusion phenotypic screen; inhibition, % at 10 µM; 190,000 tested, 2.1% active; AID 1362, 2008; in the data active = inhibition above about 58%; tested in S. cerevisiae
m-calpain inh: inhibitors of pig calpain II, primary screen, biochemical, fluorogenic peptide substrate, 1536-well; purified calpain II, 30 min; inhibition, % at 16 µM; 220,000 tested, 0.37% active; AID 1236, 2008;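 active = inhibition above about 50%, limit read from the data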
Rad51 HR inh: human RAD51 strand exchange inhibitors, primary screen, biochemical, fluorescence | inhibition, % at 10 µM | AID 1385, 2008 | DNA repair protein RAD51 homolog 1 (Homo sapiens), Q06609 | hRad51 DNA strand exchange, fluorescence dequenching | 200,000 tested, 0.085% active;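 active = inhibition above 40% at the single screening dose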;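 also: 0% = DMSO control wells and 100% = blanks with heterologous ssDNA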
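System: human Rad51 nucleoprotein filaments preassembled on unlabelled ssDNA. Reagent: labelled 47-mer dsDNA for strand exchange. Schedule: 30-min compound preincubation and 15-min exchange, both room temperature. Measured by: FRET fluorescence dequenching, excitation 485 nm, emission 520 nm. Read-out: Fluorescence-based percent inhibition, control- and blank-normalised. Benchmarks: plate controls and plate blanks.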
PMI act: activators of human PMI, primary screen, biochemical, fluorescence intensity, near-Km mannose 6-phosphate | purified human PMI, coupled resazurin fluorescence, 20 min; stronger effect = higher value; 1 = vehicle control, 0 substrate-free wells | 190,000 tested, 0.005% active | AID 1214, 2008 | activation factor at 20 µM;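 active = activation factor of 2 or more at 20 µM, relative to plate controls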
Lmaj promast: Leishmania major promastigote growth inhibition, primary screen; 200,000 tested, 9% active; Leishmania major promastigotes, resazurin fluorescence viability; inhibition, % at 10 µM; in the data active = inhibition above about 50%;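 also: promastigotes grown with compound for 44 hours at 28 °C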
* hit, by the source's call; x = no result given. Only some compounds are listed: those with a hit (about 9.8% of all), similar ones and a draw of the others.

SMILES	PMI act hi M6P	WT yeast gro inh	m-calpain inh	Rad51 HR inh	PMI act	Lmaj promast
COc1ccc(/C=C/C(=O)Nc2ccc(OC)nc2)cc1	1.1	11	-6	x	1	-3
COc1cccc(CNC(=O)CNC(=S)N(Cc2ccccc2)Cc2ccccc2F)c1	1	72*	54*	5	1	25
Fc1ccccc1COc1ccccc1/C=N/Nc1nc(N2CCCC2)nc(N2CCCC2)n1	1	10	-4	x	1	50*
COc1ccc(/C=C/S(=O)(=O)NCc2ccccc2)cc1OC	1	15	30	-8	1	-11
OC(CNCc1cccc(Cl)c1)c1ccccc1 (stereo not drawn)	1	7	11	4	1	11
CCN(CC)C(=O)COC(=O)c1ccc(C)c(NC(=O)c2ccco2)c1	1.1	-4	3	-14	1.2	4
COc1ccccc1N(Cc1ccccc1)S(=O)(=O)c1cccc(C(=O)O)c1	1.1	-4	-10	x	1.2	-6
O=C(NCCCO)c1cc([N+](=O)[O-])cc2c1C=Cc1ccccc1O2	1	1	5	-16	1	97*
S=C(Nc1ccccc1)N1CCn2cccc2C1c1cccnc1 (stereo not drawn)	1	-4	-20	-1	1	86*
O=S(=O)(c1ccc(NC(=S)NN=C(Cc2ccccc2)Cc2ccccc2)cc1)N1CCOCC1	1.2	-6	-131	-2	1	92*
Cc1ccccc1C(=O)Nc1nnc(-c2ccc(F)cc2)o1	1	70*	15	-5	1	33
CCn1ccnc1CN1CCCC(CO)(Cc2cccc(OC)c2)C1 (stereo not drawn)	0.9	-5	6	2	0.8	96*
CCCCNS(=O)(=O)c1ccc2nc(SCC(=O)c3ccccc3OC)[nH]c2c1	0.9	6	12	-1	1	99*
Cc1nn(-c2ccccc2)c(C)c1/C=N/NC(=O)c1cc(C23CC4CC(CC(C4)C2)C3)[nH]n1	0.9	22	-126	2	0.9	91*
CN(CC(=O)Nc1nc2ccccc2s1)S(=O)(=O)c1ccc(Cl)cc1	0.9	7	-12	-7	0.9	88*
S=C(N/N=C/c1cccc2ccccc12)Nc1cccc(Cl)c1	x	x	-54	-1	x	x
Brc1cccc(OCCOCCn2ccnc2)c1	1	4	-15	-2	0.9	99*
O=C(NNS(=O)(=O)c1ccccc1Cl)c1nn(-c2ccc(F)cc2)ccc1=O	x	x	4	-1	x	x
O=C(CN1C(=O)C2C3C=CC(C3)C2C1=O)NCCN1CCCc2ccccc21 (stereo not drawn)	2.1*	7	-44	x	1.7	-5
O=C(NC1CCCCC1)c1ccc(S(=O)(=O)c2ccccc2)cc1	0.9	9	9	-2	0.9	16
CN1CCN(c2nc(-c3ccccn3)nc3ccccc23)CC1	1	9	18	-1	1	100*
COc1ccc(CCn2c(N)c(C#N)c3nc4ccccc4nc32)cc1OC	0.7	-3	-89	11	0.6	91*
Cc1cc(Cl)ccc1C(=O)C1CCCN(C(=O)c2n[nH]c3c2CCCC3)C1 (stereo not drawn)	1	13	-5	x	0.9	5
Cc1csc2c(=O)sc(NC(=O)c3cccs3)nc12	x	x	-26	14	x	x
NS(=O)(=O)c1ccc(CCNC(=O)C2CCN(S(=O)(=O)c3ccc(Br)s3)CC2)cc1	0.9	-12	-22	17	1	-5
SMILES	PMI act hi M6P	WT yeast gro inh	m-calpain inh	Rad51 HR inh	PMI act	Lmaj promast
O=C(COC(=O)c1cccc(S(=O)(=O)N2CCc3ccccc32)c1)NCc1ccco1	0.9	-11	3	-9	1	-2
CC1CC(C)CN(S(=O)(=O)N2CCC(C(=O)NCCC3=CCCCC3)CC2)C1 (stereo not drawn)	1.1	-6	12	-42	1.1	12
Nc1c(C(=O)NC2CCCC2)sc2nc(-c3cccs3)ccc12	1.2	62*	-68	-7	1.1	24
COC(=O)c1cc(OC)c(OC)cc1NCC(=O)Nc1ccc(C)cc1	0.9	17	-51	0	0.9	-10
O=C(N/N=C\c1cc(Br)ccc1O)c1ccc(S(=O)(=O)N2CCCCC2)cc1	1.2	-4	-1	7	1.1	98*
C=CCc1ccccc1OCC(O)CN(C(C)C)C(C)C (stereo not drawn)	0.9	-12	-11	-2	0.9	100*
CCN(CC)c1ccc(/C=C(\C#N)c2ccccn2)cc1	0.9	68*	10	-45	0.9	12
O=C(C1=C[C@H](c2ccc3c(c2)OCO3)C[C@H](OCc2ccc(CO)cc2)O1)N1CCCCCCC1	0.9	16	13	x	0.9	61*
CC(C)CCn1c(N2CCN(c3cccc(Cl)c3)CC2)nc2c1c(=O)[nH]c(=O)n2C	1	62*	-68	-3	0.9	12
COCCNC(=O)/C(C#N)=C/c1cccc(NC(=O)c2ccccc2Cl)c1	1	-10	-18	-1	0.9	30
Cc1ccc(S(=O)(=O)NCCCCCC(=O)Nc2cccc(C)c2)cc1	1	-1	4	x	1	5
CC(=O)N1N=C(c2cccs2)CC1c1ccc(C)o1 (stereo not drawn)	1	11	30	-5	1	-2
O=C(Nc1cccc(-c2cn3cccnc3n2)c1)Nc1ccccc1F	1	4	-71	3	1	22
Cc1cc(C)cc(N(CCC#N)C(=O)CSC2=Nc3ccccc3C3CC=NN23)c1 (stereo not drawn)	0.9	36	-3	-1	0.9	11
Cc1cc(C)c2nc(C(F)(F)F)nc(N3CCN(C(=O)c4ccco4)CC3)c2c1	0.9	53	7	-4	0.9	20
Nc1ccc2c(c1)C(=O)C(=O)c1ccccc1-2	0.6	97*	5	-9	0.4	100*
CN(C)C(=O)c1nc2ccc(Cl)cn2c1CN1CCCC(OCc2cccnc2)C1 (stereo not drawn)	1	9	24	15	1	-2
N#Cc1sc2nc(N3CCCCC3)c3c(c2c1N)CCCC3	0.9	73*	-28	2	0.9	18
O=C1/C(=C/c2ccc(O)c([N+](=O)[O-])c2)SC(=S)N1Cc1ccccc1	1.1	31	10	-57	1.1	16
Cn1ccnc1SCC(=O)N1CCN(S(=O)(=O)c2ccccc2)CC1	1.1	-1	8	3	1.1	-3
CC1CN(S(=O)(=O)c2ccc(C(=O)Nc3nnc(-c4ccco4)o3)cc2)CC(C)O1 (stereo not drawn)	1.1	3	13	3	1.3	-8
CC(/C=C/c1ccco1)=N\NC(=O)c1cccc(Cl)c1	0.9	-1	-20	13	1	7
CC(=NC(C)C)C1=C(O)C(C)OC1=O (stereo not drawn)	1.1	-1	16	1	1.1	75*
CCOC(=O)c1c(NC(=O)CCC(=O)N2CCOCC2)sc2c1CC(C)(C)OC2	0.9	-3	-1	10	0.9	97*
Cc1ccc(Nc2nc(NCCCN3CCOCC3)nc(N)c2[N+](=O)[O-])cc1C	1.2	27	4	5	1.1	52*
